hERG rescue = compounds protecting human hERG from proarrhythmic drug block; activation (rescue from dofetilide block), less the hit threshold, % at 10 µM; CHO-hERG, FluxOR thallium flux, dofetilide IC70 present; AID 1511; hit rate 0.51% among 310,000;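 active means activation above the mean of controls blocked by dofetilide plus 5 SD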;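 further: thallium influx through hERG after potassium depolarization seen as dye fluorescence rise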
KCNK3 inh = human KCNK3 channel inhibition, primary screen; O14649; CHO-KCNK3 thallium flux, FluxOR fluorescence; hits give low values; B-score at 10 µM; hit rate 0.84% among 340,000; AID 602410;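 active means B-score under library mean minus 4 SD, starting fluorescence ratio at most library mean plus 5 SD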;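 further: more negative B-score means stronger inhibition of thallium flux through KCNK3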
KCNQ1 block = blocks the human KCNQ1 potassium channel; CHO-K1 KCNQ1, FluxOR thallium flux fluorescence; hits give high values; B-score at 10 µM; hit rate 1.3% among 310,000;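 active means compounds whose thallium flux B-score, printed positive for inhibition, exceeds three library SD while starting fluorescence stays within three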;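 further: channel opened by potassium depolarization with thallium stimulus after 20 min compound exposure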
KCNQ1 act = potentiates or activates the human KCNQ1 potassium channel | hit rate 0.35% among 310,000 | CHO-K1 KCNQ1, thallium flux FluxOR fluorescence; hits give high values | AID 2648 | P51787 | B-score at 10 µM;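 active means fluorescence ratio B-score, a plate-corrected score, at least three library SD, with initial intensity B-score within 5 SD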
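System: Stable KCNQ1 CHO-K1 line | Incubation: 90 min dye loading and 20 min compound exposure, both at room temperature | Measure: Ratio B score | Medium: Assay buffer for compound exposure, DMSO matched across wells | Compound dosing: Single-concentration screen | Probe or stimulus: K+/Tl+ depolarizing stimulus | Measured by: Kinetic FluxOR fluorescence, 10 s baseline plus 110 s post-stimulus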
KCNK9 block = inhibitors of human KCNK9 two-pore domain potassium channel; hit rate 1.2% among 310,000; B-score at 10 µM; Q9NPC2; HEK293 KCNK9, FluxOR thallium flux fluorescence; hits give low values;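 active means ratio B-score over 3 SD below the library mean, with starting fluorescence within 5 SD of its mean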;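 further: negative B-score means less thallium flux so channel inhibition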
Kir21 block = Kir2.1 (mouse) channel inhibition; P35561; HEK293-Kir2.1, FluxOR thallium flux fluorescence; hits give low values; B-score at 10 µM; hit rate 0.85% among 310,000; AID 1672;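 active means fluorescence ratio B-score at or below minus 3 SD of library scores, with starting-brightness B-score within 2 SD, cut at about -4.2 in these data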;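 further: channel flux triggered by added potassium and thallium sulfate stimulus; B-score of peak minus minimum fluorescence over baseline after thallium stimulus; more negative B-score means stronger Kir2.1 block with less thallium influx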
KCNK9 block conf = human KCNK9 inhibitor confirmation | shares compounds with KCNK9 block | HEK293 KCNK9 cells, FluxOR thallium flux fluorescence | inhibition, % at 10 µM | hit rate 43% among 4,900 | AID 492992;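 active means thallium signal inhibited by more than 5 SD of the compound-free buffer control wells, on both duplicate plates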;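 further: 0% = assay buffer control wells without compound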
Kir21 sel = selectivity of KCNK9 modulators against mouse Kir2.1. shares compounds with KCNK9 block. Kir2.1 cells, FluxOR thallium flux fluorescence. inhibition, % at 10 µM. hit rate 4% among 4,900;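 active means thallium signal drop more than 5 SD beyond the mean of the no-compound control wells, seen in both duplicate plates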;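 further: signal is fluorescence rise after thallium addition divided by baseline fluorescence; plate controls were assay buffer only for no effect and full block by chlorpromazine control for full effect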
KCNK9 uninduced = non-induced cell nonspecific activity of KCNK9 modulators; non-induced KCNK9-HEK293, FluxOR thallium flux; inhibition, % at 10 µM; hit rate 40% among 4,900; shares compounds with KCNK9 block;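 active means thallium signal drop beyond 5 SD of the untreated control mean, on both duplicate plates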;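 further: plate controls were buffer only IC0 wells for no effect and SID17386958 at its maximal inhibitory level for full effect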
Active calls of the source: *; i = inactive; · = no result given. A selection: hits, their analogues and other compounds. The true share with any hit is near 3.7%.

SMILES | hERG rescue | KCNK3 inh | KCNQ1 block | KCNQ1 act | KCNK9 block | Kir21 block | KCNK9 block conf | Kir21 sel | KCNK9 uninduced
O=C(Cc1cccc(NC(=O)C2CCN(C(=O)C3CCC3)CC2)c1)Nc1cccc(C(=O)N2CCCC2)c1 | · | i | · | · | · | · | · | · | ·
CC1Sc2ccc(C(=O)NCc3cccc(C(F)(F)F)c3)cc2NC1=O (configuration not stated) | · | i | · | · | · | · | · | · | ·
COc1ccc(NC(=O)C2CCN(S(=O)(=O)c3cccnc3)CC2)cc1Cl | -6.3 | i | i | i | i | 0.14 | · | · | ·
COc1ccccc1CN(Cc1cc2cc(C)ccc2[nH]c1=O)Cc1nnnn1Cc1ccco1 | -6.7 | i | i | i | -8.7* | -1.68 | i | i | 36.0%*
Cc1ccc(CSCCNC(=O)CCSc2ccccc2)cc1 | -8.9 | i | i | i | i | 0.14 | · | · | ·
Cc1noc(C)c1COC(=O)c1csc2c1CCCC2 | · | i | · | · | · | · | · | · | ·
Cc1ccc(C)c(NS(=O)(=O)c2cc(C(=O)Nc3ccccc3-c3ccccc3)ccc2Cl)c1 | -1.8 | i | i | i | -13.1* | -0.03 | 39.0%* | i | 32.5%*
Cc1[nH]nc2c1C(c1ccco1)C(C#N)=C(N)O2 (configuration not stated) | -4.5 | i | i | i | i | -2.22 | · | · | ·
CC(C)c1ccc(N2CC(C)(C)C2=O)cc1 | -2.2 | i | i | i | i | -1.52 | · | · | ·
N#CCN1CCCC(C(N)=O)C1 (configuration not stated) | -13.9 | i | i | i | i | 0.33 | · | · | ·
CCc1cccc(NC(=O)C2CCCN(S(=O)(=O)c3cccnc3)C2)c1 (configuration not stated) | -12.6 | i | i | i | i | 0.5 | · | · | ·
Oc1ccccc1N1CCN(c2nc(-c3cccs3)nc3ccccc23)CC1 | -14.2 | i | i | i | -13.4* | 1.22 | 40.0%* | i | 28.0%*
Cn1c(Sc2ccc(Br)cc2)c(C=O)c2ccccc21 | -13.2 | i | i | i | -9.46* | 0.88 | 43.5%* | 36.5%* | 52.0%*
O=C(Nc1ccc([N+](=O)[O-])cn1)c1cc(-c2cccc(Br)c2)nc2ccccc12 | -22.7 | i | i | i | i | -0.75 | · | · | ·
C=CCOc1cccc(C(=O)N2CCCC(Nc3ccc4c(c3)OCCO4)C2)c1 (configuration not stated) | -8.8 | i | i | i | i | 0.19 | i | i | i
O=C(NNC(=O)c1cc(Br)c(Br)s1)c1csc(N2CCOCC2)n1 | -13.3 | i | i | i | i | 1.94 | · | · | ·
CCOC(=O)C1(CCOc2ccccc2)CCN(Cc2ccncc2)CC1 | -8.7 | i | i | i | i | -0.04 | · | · | ·
Cc1cc(C(=O)CSc2nnc(-c3ccccc3F)o2)c(C)n1Cc1cccs1 | -18.1 | i | i | i | i | -0.86 | · | · | ·
COc1ccc(C(=O)NC(=S)N2CCCCC2)cc1 | -2.2 | i | i | i | i | 2.08 | · | · | ·
CCOC(=O)Cc1cnc(NC(=O)CSc2nc(C)cc(C)n2)s1 | -17.0 | i | i | i | i | 2 | i | i | i
O=C(C1=C[C@H](c2ccc(C(F)(F)F)cc2)C[C@H](OCCCCO)O1)N1CCN(Cc2ccccc2)CC1 | -10.5 | i | i | i | i | -0.44 | i | i | i
O=C(CSc1cccc[n+]1[O-])NN(c1ccccc1)c1ccccc1 | -8.3 | i | i | i | i | 0.03 | · | · | ·
Cc1cccc(C(=O)NNC(=S)NC(=O)c2cccs2)c1 | -4.2 | i | i | i | i | 0.93 | · | · | ·
Cc1ccc(OCCOc2ccc(Br)cc2)c([N+](=O)[O-])n1 | -6.1 | i | i | i | i | 0.89 | · | · | ·
S=C(c1cn(Cc2ccc(Br)cc2)c2ccccc12)N1CCOCC1 | -15.9 | i | i | i | -10.3* | -0.4 | 34.5%* | i | 39.5%*
